Series [1] has as its target T1, Prostaglandin G/H synthase 1 (Ovis aries) (UniProt P05979).
T1 sequence (whole entry): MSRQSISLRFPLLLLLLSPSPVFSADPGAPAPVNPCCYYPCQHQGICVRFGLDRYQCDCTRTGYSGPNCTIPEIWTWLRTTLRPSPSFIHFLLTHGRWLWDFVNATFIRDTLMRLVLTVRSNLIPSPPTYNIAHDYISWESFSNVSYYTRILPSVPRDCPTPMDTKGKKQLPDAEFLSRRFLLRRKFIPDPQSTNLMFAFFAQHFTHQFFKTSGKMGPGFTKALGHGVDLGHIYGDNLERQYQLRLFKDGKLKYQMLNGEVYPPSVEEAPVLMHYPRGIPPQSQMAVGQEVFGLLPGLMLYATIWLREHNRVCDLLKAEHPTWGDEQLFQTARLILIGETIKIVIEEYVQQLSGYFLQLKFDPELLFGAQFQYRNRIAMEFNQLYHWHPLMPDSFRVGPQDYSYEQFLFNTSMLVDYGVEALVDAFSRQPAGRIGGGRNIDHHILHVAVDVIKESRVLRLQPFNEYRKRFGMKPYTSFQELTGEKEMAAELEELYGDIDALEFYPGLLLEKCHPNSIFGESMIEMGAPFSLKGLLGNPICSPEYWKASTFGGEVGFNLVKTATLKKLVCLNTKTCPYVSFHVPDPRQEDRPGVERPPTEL
The experiment in a line: Inhibition of ovine COX-1 assessed as PGE2 formation at 1000 pg/ml (reference value: 981 ng/ml).

Series [2] deals with T2, Prostaglandin G/H synthase 2 (Homo sapiens) (UniProt P35354).
T2 sequence (whole entry): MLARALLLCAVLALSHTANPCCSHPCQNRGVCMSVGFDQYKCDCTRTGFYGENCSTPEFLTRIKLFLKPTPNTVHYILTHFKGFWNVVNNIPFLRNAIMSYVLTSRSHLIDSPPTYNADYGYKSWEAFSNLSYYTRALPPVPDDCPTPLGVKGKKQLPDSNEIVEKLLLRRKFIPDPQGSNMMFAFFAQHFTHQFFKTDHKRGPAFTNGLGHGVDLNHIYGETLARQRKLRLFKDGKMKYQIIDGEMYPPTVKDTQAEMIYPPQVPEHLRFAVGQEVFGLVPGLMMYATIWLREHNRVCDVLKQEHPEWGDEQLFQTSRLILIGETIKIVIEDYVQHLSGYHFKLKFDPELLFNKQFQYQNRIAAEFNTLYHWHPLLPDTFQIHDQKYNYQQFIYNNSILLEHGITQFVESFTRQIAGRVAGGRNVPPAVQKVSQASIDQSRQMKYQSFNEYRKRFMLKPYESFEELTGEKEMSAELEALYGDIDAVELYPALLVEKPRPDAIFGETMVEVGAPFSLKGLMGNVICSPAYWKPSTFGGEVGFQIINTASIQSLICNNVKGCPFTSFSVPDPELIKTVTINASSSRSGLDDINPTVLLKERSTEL
The series is described as follows: Inhibition of human recombinant COX-2 assessed as PGE2 formation at 100 pg/ml (reference value: 1072 ng/ml).

Series [3] relates to Jurkat. The experiment in a line: Induction of DNA fragmentation in human Jurkat cells at 10 ug/ml after 24 hrs by agarose gel electrophoresis. The class given is functional, cell-based. The gist of the method:
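Jurkat cells treated 24 h with 10 µg/mL peptide versus DMSO. About 2×10^6 cells lysed overnight at 37 C in Tris-HCl pH 8.5 with EDTA, 5% SDS and proteinase K. Lysates heat-inactivated, RNase-treated, DNA precipitated with isopropanol and ethanol-washed. Fragmentation assessed by gel electrophoresis.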

The target in series [4] is T1, Prostaglandin G/H synthase 1 (Ovis aries). The series is described as follows: Inhibition of ovine COX-1 assessed as PGE2 formation at 100 pg/ml (reference value: 981 ng/ml).
The test system of series [5] is Jurkat. The experiment in a line: Inhibition of apoptosis in human Jurkat cells assessed as caspase-3 expression relative to beta-actin at 10 ug/ml after 24 hrs by RT-PCR analysis. The class given is functional. Summed up: (§1)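 Jurkat cells (10^6/mL) exposed to 10 µg/mL peptide for 24 h (described as overnight in methods), with DMSO control. Total RNA extracted with TRIzol. Caspase-3, -8 and -9 transcripts measured by SYBR qPCR: 95 C for 5 min, then 35 cycles of 95 C for 30 s and 60 C for 45 s. Values given in arbitrary units relative to β-actin.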

Series [6] deals with Jurkat. The series is described as follows: Inhibition of apoptosis in human Jurkat cells assessed as caspase-9 expression relative to beta actin at 10 ug/ml after 24 hrs by RT-PCR analysis. The format is functional. Summed up: as §1
In series [7] the target is T2, Prostaglandin G/H synthase 2 (Homo sapiens). The series is described as follows: Inhibition of human recombinant COX-2 assessed as PGE2 formation at 5000 pg/ml (reference value: 1072 ng/ml).
The subject of series [8] is PBMC. The series is described as follows: Anti-inflammatory activity in human PBMC assessed as inhibition of LPS-induced TNFalpha production at 10 ug/ml after overnight incubation by immunoassay. The class given is functional. The gist of the method: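 Diluted venous blood from a single donor (10× in RPMI-1640), 1 mL cultures, stimulated with 1 µg/mL LPS from E. coli O:111:B4. Peptides added at 1 and 10 µg/mL from DMSO stock (5 mg/200 µL) diluted in RPMI-1640. DMSO dilutions served as 100% controls. Overnight incubation, then supernatants frozen at -20 C and TNF-α measured by ELISA.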

The next series concerns A-431. The series is described as follows: Cytotoxicity against human A431 cells at 25 ug/ml. The class given is functional, cell-based.
Series [9] concerns PBMC. The experiment in a line: Immunosuppressive activity in human PBMC assessed as inhibition of PHA-induced cell proliferation at 10 ug/ml after 4 days by MTT assay. The class given is functional, cell-based. Summed up:
(§2)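 PBMC (2×10^5 cells/well) in supplemented RPMI-1640, stimulated with 5 µg/mL PHA, with peptide at 1, 10 or 100 µg/mL. DMSO dilutions as control; no-PHA wells as baseline. Proliferation read by MTT after 4 days of incubation. Data given as mean OD of quadruplicate wells ± SE.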
In general terms: Formazan colour is commonly taken as a measure of viable cells.

Series [10] has as its system PBMC. The experiment in a line: Cytotoxicity against human PBMC assessed as reduction in cell viability at 10 ug/ml after 24 hrs by MTT assay. The class given is cell-based. The gist of the method:
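Single-donor PBMC isolated on LSM, resuspended in RPMI-1640 with 10% FCS, L-glutamine, pyruvate, 2-mercaptoethanol and antibiotics. Cells plated at 3×10^5 per well and cultured 24 h with peptide at 1, 10 or 100 µg/mL. Survival read by MTT and expressed as % viable cells versus matched DMSO controls.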

The subject of series [11] is Jurkat. The experiment in a line: Inhibition of apoptosis in human Jurkat cells assessed as caspase-8 expression relative to beta-actin at 10 ug/ml after 24 hrs by RT-PCR analysis. The class given is functional. The gist of the method:
as §1

A further series relates to HT-29. The series is described as follows: Cytotoxicity against human HT-29 cells at 25 ug/ml. The class given is functional, cell-based.
Series [12] has as its system PBMC. The experiment in a line: Immunosuppressive activity in human PBMC assessed as inhibition of PHA-induced proliferation after 4 days by MTT assay. The class given is functional, cell-based. Summed up:
as §2

Series [13] concerns the target T2, Prostaglandin G/H synthase 2 (Homo sapiens). The series is described as follows: Inhibition of human recombinant COX-2 assessed as PGE2 formation at 1000 pg/ml (reference value: 1072 ng/ml).

The source of these data is ChEMBL document CHEMBL4043099, “Synthesis and biological activity of cyclolinopeptide A analogues modified with γ4-bis(homo-phenylalanine)” (Bioorg Med Chem, 2017).

The source made the active and inactive calls. The rule behind the calls is not given here.

Turning to `CC[C@H](C)[C@@H]1NC(=O)[C@H](CC(C)C)NC(=O)[C@H](Cc2ccccc2)NC(=O)CC[C@H](Cc2ccccc2)NC(=O)[C@@H]2CCCN2C(=O)[C@@H]2CCCN2C(=O)[C@H](C(C)C)NC(=O)[C@H](CC(C)C)NC(=O)[C@H]([C@@H](C)CC)NC1=O`, the Activity in series [1] is 1030 ng/mL; in series [2], 1180 ng/mL; in series [4] it was 1110 ng/mL; in series [7], 1230 ng/mL; in the series with PBMC [10] it was “Non-Toxic”; in the series with PBMC [12] it was “Dose-dependent effect”. In addition, the Activity in [13] is 1060 ng/mL. For the same molecule, the outcome in the series with Jurkat [3] and in the series with PBMC [9] was Active. Also, the “fold change (FC)” value in the series on Jurkat [5] stood at 0; in the series on Jurkat [6], 0.538; in the series with Jurkat [11], 0.591. For the same molecule, the inhibition result in the series on PBMC [8] was “Active”. The outcome in the series with A-431 and in the series with HT-29 was inactive.
